Published values collected from several papers.
Lines come from different studies, so protocols differ.

| Compound | test system | setting | quantity | result |
| --- | --- | --- | --- | --- |
| CC[C@H](C)[C@H](NC(=O)[C@H](CC(C)C)NC(=O)[C@H](Cc1c[nH]c2ccccc12)NC(=O)[C@H](CCC(N)=O)NC(=O)[C@@H](NC(=O)[C@H](Cc1ccccc1)NC(=O)[C@H](C)NC(=O)[C@H](CCCCNC(=O)COCCOCCNC(=O)COCCOCCNC(=O)CC[C@H](NC(=O)CCCCCCCCCCCCCCCCCCC(=O)O)C(=O)O)NC(=O)[C@H](CCC(N)=O)NC(=O)[C@H](C)NC(=O)[C@@H](NC(=O)[C@H](CCCCN)NC(=O)[C@H](CC(=O)O)NC(=O)[C@H](CC(C)C)NC(=O)C(C)(C)NC(=O)[C@@H](NC(=O)[C@H](CO)NC(=O)[C@H](Cc1ccc(O)cc1)NC(=O)[C@H](CC(=O)O)NC(=O)[C@H](CO)NC(=O)[C@@H](NC(=O)[C@H](Cc1ccccc1)NC(=O)[C@@H](NC(=O)CNC(=O)[C@H](CCC(=O)O)NC(=O)C(C)(C)NC(=O)[C@@H](N)Cc1ccc(O)cc1)[C@@H](C)O)[C@@H](C)O)[C@@H](C)CC)[C@@H](C)CC)C(C)C)C(=O)N[C@@H](C)C(=O)NCC(=O)NCC(=O)N1CCC[C@H]1C(=O)N[C@@H](CO)C(=O)N[C@@H](CO)C(=O)NCC(=O)N[C@@H](C)C(=O)N1CCC[C@H]1C(=O)N1CCC[C@H]1C(=O)N1CCC[C@H]1C(=O)N[C@@H](CO)C(N)=O | human, plasma | subcutaneous, 5 mg, patients | Cmax | 379 ng/mL |
| COc1ccc2[nH]cc(CCNc3nccc(Nc4cccc5c4ccn5C)n3)c2c1 | mouse, plasma | oral, 28.6 mg/kg | Tmax | 0.25 h |
| N=C(N)NCCC[C@@H](NC(=O)[C@@H](N)Cc1ccccc1)C(=O)N[C@@H](Cc1ccccc1)C(=O)N[C@@H](CCCCN)C(N)=O | human, plasma | subcutaneous, 15 mg, patients | Cmax | 886 ng/mL |
| C[C@H]1O[C@@H](O[C@H]2[C@@H](O)C[C@H](O[C@H]3[C@@H](O)C[C@H](O[C@H]4CC[C@@]5(C)[C@H](CC[C@@H]6[C@@H]5C[C@@H](O)[C@]5(C)[C@@H](C7=CC(=O)OC7)CC[C@]65O)C4)O[C@@H]3C)O[C@@H]2C)C[C@H](O)[C@@H]1O | Caco-2 | 10 µM, 1 h, pH 7.4 | efflux ratio | 5.33 |
| Cc1nc2c(=O)n(C)c(=O)nc-2n(C)n1 | Caco-2 |  | efflux ratio | 1 |
| NCC(=O)Nc1ccc(-n2nc(C(F)(F)F)cc2-c2ccc3c(ccc4ccccc43)c2)cc1 | mouse, plasma | oral, 80 mg/kg, single dose | Tmax | 10 h |
| CC(=C/C=C/C(C)=C/C(=O)O)/C=C1\CCCc2ccccc21 | human, plasma | oral, 10 mg, single dose, fasted, healthy volunteers | Cmax | 55.9 ng/mL |
| C=C(C)[C@@H]1CC[C@]2(NCCN3CCS(=O)(=O)CC3)CC[C@]3(C)[C@H](CC[C@@H]4[C@@]5(C)CC=C(C6=CC[C@@](COc7ncccc7C#N)(C(=O)O)CC6)C(C)(C)[C@@H]5CC[C@]43C)[C@@H]12 | human, plasma | oral, 100 mg, single dose, fasted, tablet | Cmax | 228 ng/mL |
| Cc1ccccc1C(=O)NN=Cc1ccc(O)c(Br)c1 | mouse, plasma | intraperitoneal, 1.6 mg/kg | Tmax | 0.5 h |
| N=c1c2c(-c3ccccc3)c(-c3ccccc3)n(Cc3ccccc3)c2ncn1[C@H]1CC[C@H](O)CC1 | male cynomolgus monkey, plasma | intravenous, 0.5 mg/kg, single dose | Vd | 1.5 L/kg |
| c1cc([C@H]2CC[C@]3(CC2)OO[C@]2(O3)C3CC4CC(C3)CC2C4)ccc1OCCN1CCOCC1 | human, plasma | oral, 200 mg, patients | Cmax | 339 ng/mL |
| C[C@]12CC[C@H](n3ccnc3)CC1=CC[C@@H]1[C@@H]2CC[C@]2(C)C(n3cnc4ccccc43)=CC[C@@H]12.Cl.Cl | male CD-1 mouse, plasma | oral, 10 mg/kg | Tmax | 17.3 h |
